Assays:
Rattus norvegicus [1] = test: Percent change from pre-treatment triglycerides level at 100 mg/Kg after 1 week; type: functional
In short: (§1)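 Female obese Zucker fatty rats Crl:(Zuc)-faBR, 10–12 weeks old (400–500 g), n=3–4, fed chow. Dosed by oral gavage once daily in 20% EtOH/80% PEG-200 for up to 14 days. Serum taken after a 6 h fast before dosing, at day 7 (orbital plexus) and at day 14 (cardiac puncture). TG by enzymatic kit on analyzer. HDL-C and non-HDL-C from Superose 6 gel-filtration profile area × total cholesterol. Results given as % change from pretreatment.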

Rattus norvegicus [2] = test: Serum Non-HDL cholesterol levels in female obese rats one week post treatment at 30 mg/kg oral dose; pretreatment value = 31 mg/dL; type: functional
In short: (§2)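 Female obese Zucker fatty rats (10–12 weeks, 400–500 g), once-daily oral gavage in 20% EtOH/80% PEG-200 (v/v) for up to 14 days. Serum drawn after a 6 h fast, pre-dose and at days 7 and 14. Non-HDL cholesterol is serum total cholesterol times the percent area of the non-HDL peaks in a Superose 6HR gel-filtration profile with on-line cholesterol detection. n = 4 per dose.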

Rattus norvegicus [3] = test: Blood glucose levels in female obese rats two weeks post treatment at 10 mg/kg oral dose; pretreatment value = 112 mg/dL; type: functional
Rattus norvegicus [4] = test: Serum Triglyceride levels in female obese rats two weeks post treatment at 100 mg/kg oral dose; pretreatment value = 746 mg/dL; type: functional
Rattus norvegicus [5] = test: Serum NEFA levels in female obese rats one week post treatment at 100 mg/kg oral dose; pretreatment value = 1.1 mg/dL; type: functional
Rattus norvegicus [6] = test: Blood glucose levels in female obese rats one week post treatment at 10 mg/kg oral dose; pretreatment value = 112 mg/dL; type: functional
Rattus norvegicus [7] = test: Percent change from pre-treatment Non HDL-Cholesterol level at 100 mg/Kg after 1 week; type: functional; in short: as §1
Rattus norvegicus [8] = test: Serum Non-HDL cholesterol levels in female obese rats two weeks post treatment at 30 mg/kg oral dose; pretreatment value = 31 mg/dL; type: functional; in short: as §2
Rattus norvegicus [9] = test: Percent change from pre-treatment HDL-Cholesterol level at 100 mg/Kg after 2 weeks; type: functional; in short: as §1
Rattus norvegicus [10] = test: Percent change from pre-treatment HDL-Cholesterol level at 100 mg/Kg after 1 week; type: functional; in short: as §1
Rattus norvegicus [11] = test: Serum HDL cholesterol levels in female obese rats two weeks post treatment at 3 mg/kg oral dose; pretreatment value = 59 mg/dL; type: functional
Rattus norvegicus [12] = test: Insulin levels in female obese rats one week post treatment at 100 mg/kg oral dose; pretreatment value = 12.7 ng/mL; type: functional
Rattus norvegicus [13] = species: Rattus norvegicus; test: In vitro inhibitory concentration against lipid synthesis in primary rat hepatocyte culture; type: functional
In short: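 Primary hepatocytes isolated from male Sprague-Dawley rats (Seglen method) and plated on collagen in DMEM with 20% FBS, 100 nM insulin, 25 mM glucose. Medium made serum-free after 4 h, cultured overnight to monolayers. Then 4 h incubation with 0.25 μCi [14C]-acetate/well (1 Ci/mol) and 0–300 μM compound. Lipids extracted into scintillant and counted. IC50 derived from lipid synthesis rates by nonlinear sigmoidal fit.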

Rattus norvegicus [14] = test: Serum NEFA levels in female obese rats one week post treatment at 3 mg/kg oral dose; pretreatment value = 1.2 mg/dL; type: functional
Rattus norvegicus [15] = test: Serum Non-HDL cholesterol levels in female obese rats two weeks post treatment at 100 mg/kg oral dose; pretreatment value = 23 mg/dL; type: functional; in short: as §2
Rattus norvegicus [16] = test: Serum NEFA levels in female obese rats two weeks post treatment at 100 mg/kg oral dose; pretreatment value = 1.1 mg/dL; type: functional
Rattus norvegicus [17] = test: Percent change from pre-treatment triglycerides level at 100 mg/Kg after 2 weeks; type: functional; in short: as §1
Rattus norvegicus [18] = test: Serum Non-HDL cholesterol levels in female obese rats one week post treatment at 100 mg/kg oral dose; pretreatment value = 23 mg/dL; type: functional; in short: as §2
Rattus norvegicus [19] = test: Blood glucose levels in female obese rats two weeks post treatment at 100 mg/kg oral dose; pretreatment value = 105 mg/dL; type: functional
Rattus norvegicus [20] = test: Serum NEFA levels in female obese rats two weeks post treatment at 30 mg/kg oral dose; pretreatment value = 1.3 mg/dL; type: functional
Rattus norvegicus [21] = test: Percent change from pre-treatment Non HDL-Cholesterol level at 100 mg/Kg after 2 weeks; type: functional; in short: as §1
Rattus norvegicus [22] = test: Insulin levels in female obese rats one week post treatment at 3 mg/kg oral dose; pretreatment value = 12.9 ng/mL; type: functional
Rattus norvegicus [23] = test: Insulin levels in female obese rats two weeks post treatment at 10 mg/kg oral dose; pretreatment value = 8.2 ng/mL; type: functional
Rattus norvegicus [24] = test: Blood glucose levels in female obese rats one week post treatment at 100 mg/kg oral dose; pretreatment value = 105 mg/dL; type: functional
Rattus norvegicus [25] = test: Serum HDL cholesterol levels in female obese rats two weeks post treatment at 30 mg/kg oral dose; pretreatment value = 49 mg/dL; type: functional
Rattus norvegicus [26] = test: Insulin levels in female obese rats two weeks post treatment at 10 mg/kg oral dose; pretreatment value = 8.8 ng/mL; type: functional
Rattus norvegicus [27] = test: Serum NEFA levels in female obese rats two weeks post treatment at 30 mg/kg oral dose; pretreatment value = 1.2 mg/dL; type: functional
Rattus norvegicus [28] = test: Serum NEFA levels in female obese rats one week post treatment at 10 mg/kg oral dose; pretreatment value = 1.4 mg/dL; type: functional
Rattus norvegicus [29] = test: Serum NEFA levels in female obese rats one week post treatment at 30 mg/kg oral dose; pretreatment value = 1.2 mg/dL; type: functional
Rattus norvegicus [30] = test: Serum Triglyceride levels in female obese rats two weeks post treatment at 10 mg/kg oral dose; pretreatment value = 1185 mg/dL; type: functional
Rattus norvegicus [31] = test: Serum NEFA levels in female obese rats two weeks post treatment at 10 mg/kg oral dose; pretreatment value = 1.4 mg/dL; type: functional
Rattus norvegicus [32] = test: Insulin levels in female obese rats one week post treatment at 100 mg/kg oral dose; pretreatment value = 8.6 ng/mL; type: functional
Rattus norvegicus [33] = test: Serum Non-HDL cholesterol levels in female obese rats two weeks post treatment at 10 mg/kg oral dose; pretreatment value = 33 mg/dL
Rattus norvegicus [34] = test: Serum Triglyceride levels in female obese rats two weeks post treatment at 3 mg/kg oral dose; pretreatment value = 1111 mg/dL; type: functional
Rattus norvegicus [35] = test: Serum Triglyceride levels in female obese rats one week post treatment at 3 mg/kg oral dose; pretreatment value = 1111 mg/dL; type: functional
Rattus norvegicus [36] = test: Blood glucose levels in female obese rats one week post treatment at 10 mg/kg oral dose; pretreatment value = 110 mg/dL; type: functional
Rattus norvegicus [37] = test: Serum NEFA levels in female obese rats one week post treatment at 3 mg/kg oral dose; pretreatment value = 1.1 mg/dL; type: functional
Rattus norvegicus [38] = test: Serum HDL cholesterol levels in female obese rats one week post treatment at 30 mg/kg oral dose; pretreatment value = 49 mg/dL; type: functional
Rattus norvegicus [39] = test: Serum NEFA levels in female obese rats one week post treatment at 100 mg/kg oral dose; pretreatment value = 1.2 mg/dL; type: functional
Rattus norvegicus [40] = test: Serum HDL cholesterol levels in female obese rats two weeks post treatment at 3 mg/kg oral dose; pretreatment value = 57 mg/dL; type: functional

Structure (SMILES): CC(C)(CO)CCCCOCCCCC(C)(C)CO
- Change (Rattus norvegicus [1]): -77%
- Activity (Rattus norvegicus [2]): 20 mg/dL
- Activity (Rattus norvegicus [3]): 117 mg/dL
- Activity (Rattus norvegicus [4]): 219 mg/dL
- Activity (Rattus norvegicus [5]): 0.76 mg/dL
- Activity (Rattus norvegicus [6]): 110 mg/dL
- Change (Rattus norvegicus [7]): -38%
- Activity (Rattus norvegicus [8]): 33 mg/dL
- Change (Rattus norvegicus [9]): 366%
- Change (Rattus norvegicus [10]): 234%
- Activity (Rattus norvegicus [11]): 79 mg/dL
- Activity (Rattus norvegicus [12]): 14.5 ng/mL
- IC50 (Rattus norvegicus [13]): 11 µM
- Activity (Rattus norvegicus [14]): 1.7 mg/dL
- Activity (Rattus norvegicus [15]): 26 mg/dL
- Activity (Rattus norvegicus [16]): 0.83 mg/dL
- Change (Rattus norvegicus [17]): -71%
- Activity (Rattus norvegicus [18]): 14 mg/dL
- Activity (Rattus norvegicus [19]): 101 mg/dL
- Activity (Rattus norvegicus [20]): 0.75 mg/dL
- Change (Rattus norvegicus [21]): 11%
- Activity (Rattus norvegicus [22]): 15.1 ng/mL
- Activity (Rattus norvegicus [23]): 9 ng/mL
- Activity (Rattus norvegicus [24]): 107 mg/dL

Structure (SMILES): CC(C)(CO)CCCCCOCCCCCC(C)(C)CO
- Change (Rattus norvegicus [1]): -91%
- Activity (Rattus norvegicus [2]): 15 mg/dL
- Activity (Rattus norvegicus [25]): 138 mg/dL
- Activity (Rattus norvegicus [26]): 8.7 ng/mL
- Change (Rattus norvegicus [7]): -82%
- Activity (Rattus norvegicus [27]): 0.82 mg/dL
- Activity (Rattus norvegicus [8]): 32 mg/dL
- Change (Rattus norvegicus [9]): 133%
- Change (Rattus norvegicus [10]): 99%
- Activity (Rattus norvegicus [28]): 1.3 mg/dL
- IC50 (Rattus norvegicus [13]): 4 µM
- Activity (Rattus norvegicus [15]): 10 mg/dL
- Activity (Rattus norvegicus [29]): 0.89 mg/dL
- Activity (Rattus norvegicus [30]): 1420 mg/dL
- Activity (Rattus norvegicus [31]): 1.5 mg/dL
- Activity (Rattus norvegicus [32]): 3.5 ng/mL
- Activity (Rattus norvegicus [33]): 53 mg/dL
- Activity (Rattus norvegicus [34]): 1116 mg/dL
- Activity (Rattus norvegicus [35]): 1031 mg/dL
- Change (Rattus norvegicus [17]): -82%
- Activity (Rattus norvegicus [36]): 100 mg/dL
- Activity (Rattus norvegicus [18]): 5 mg/dL
- Activity (Rattus norvegicus [19]): 104 mg/dL
- Change (Rattus norvegicus [21]): -68%
- Activity (Rattus norvegicus [37]): 1.3 mg/dL
- Activity (Rattus norvegicus [38]): 128 mg/dL
- Activity (Rattus norvegicus [24]): 72 mg/dL
- Activity (Rattus norvegicus [39]): 1.2 mg/dL
- Activity (Rattus norvegicus [40]): 56 mg/dL

Source: ChEMBL document CHEMBL1137218, “Long hydrocarbon chain ether diols and ether diacids that favorably alter lipid disorders in vivo” (J Med Chem, 2004)
